pIC50: −log10 of the molar value. Calls of active or inactive are those of the source. The calls are words filed in the database; no cut-off is given here.
Legend:
[1] = Cytotoxicity against human HuDe cells incubated for 72 hrs by MTT assay; assay type: cell-based
Method in brief: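 HuDe primary culture from human epidermis, seeded at 2 × 10⁴ cells/mL. Test drugs at different concentrations, or 0.1% DMSO, added 24 h after seeding, with 72 h exposure. MTT (5 mg/mL in PBS) then applied for 3 h at 37 °C. Formazan solubilized with isopropanol/triton X-100/HCl and read at 570 nm with 690 nm blank.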

K562 [2] = experiment: Selectivity index, ratio of IC50 for human HuDe cells to IC50 human K562 cells
Method in brief: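 Index taken as the ratio of HuDe to K562 IC₅₀. For K562: about 2 × 10⁵ cells/mL, compounds added at graded concentrations, viable count by trypan blue exclusion with a hemocytometer after 24 h. For HuDe primary epidermal cells: 2 × 10⁴ cells/mL, drugs or 0.1% DMSO added 24 h after seeding, MTT read at 570 nm (690 nm blank) after 72 h.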

CCRF-CEM = experiment: Growth inhibition of human CCRF-CEM cells by NCI standard protocol based method; assay type: functional
Method in brief: (§1)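 NCI full 60-cell-line panel, 5-dose assay to the NCI standard protocol. GI₅₀ is the molar concentration inhibiting 50% net cell growth. Mean graph midpoint is averaged over all lines; where the effect is not reached, the highest tested concentration is used.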

[3] = Growth inhibition of human RPMI8226 cells by NCI standard protocol based method; assay type: functional; details: RPMI-8226; method in brief: as §1
SR = experiment: Growth inhibition of human SR cells by NCI standard protocol based method; assay type: functional
Method in brief: (§2)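 NCI 60-cell-line screen, standard NCI protocol. Single high dose of 10⁻⁵ M first, then a 5-dose assay across the full panel. Reported as GI₅₀, TGI and LC₅₀, the molar concentrations giving 50% net growth inhibition, total growth inhibition and 50% net cell death. Where an effect was not reached, the highest tested concentration was used.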

[4] = Growth inhibition of human COLO205 cells by NCI standard protocol based method; assay type: functional; details: COLO 205; method in brief: as §1
[5] = Growth inhibition of human HCC2998 cells by NCI standard protocol based method; assay type: functional; details: HCC 2998; method in brief: as §1
HCT-15 = experiment: Growth inhibition of human HCT15 cells by NCI standard protocol based method; assay type: functional; method in brief: as §1
U-251 = experiment: Growth inhibition of human U251 cells by NCI standard protocol based method; assay type: functional; method in brief: as §2
[6] = Growth inhibition of human LOXIMVI cells by NCI standard protocol based method; assay type: functional; details: LOX IMVI; method in brief: as §1
UACC-257 = experiment: Growth inhibition of human UACC257 cells by NCI standard protocol based method; assay type: functional; method in brief: as §2
NCI/ADR-RES = experiment: Growth inhibition of human NCI/ADR-RES cells by NCI standard protocol based method; assay type: functional; method in brief: as §1
SK-OV-3 = experiment: Growth inhibition of human SKOV3 cells by NCI standard protocol based method; assay type: functional; method in brief: as §2
ACHN = experiment: Growth inhibition of human ACHN cells by NCI standard protocol based method; assay type: functional; method in brief: as §1
UO-31 = experiment: Growth inhibition of human UO31 cells by NCI standard protocol based method; assay type: functional; method in brief: as §2
DU-145 = experiment: Growth inhibition of human DU145 cells by NCI standard protocol based method; assay type: functional; method in brief: as §1
[7] = Growth inhibition of human Hs578T cells by NCI standard protocol based method; assay type: functional; details: Hs-578T; method in brief: as §1
T47D = experiment: Growth inhibition of human T47D cells by NCI standard protocol based method; assay type: functional; method in brief: as §2
Tubulin (Homo sapiens) = Tubulin (Homo sapiens) (UniProt P68371+Q9H4B7+P0DPH7+P68366+Q13509+Q71U36+P04350+Q3ZCM7+P07437+P68363+Q9BQE3+Q6PEY2+Q13885+Q9BVA1+Q9BUF5); experiment: Inhibition of colchicine binding to tubulin (unknown origin); assay type: protein-complex assay
K562 [8] = experiment: Induction of morphological changes in human K562 cells at 10 and 25 uM incubated for 48 hrs by light microscopy; assay type: functional, cell-based
Method in brief: (§3)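 K562 cells (8 × 10³/well) plated on poly-D-lysine-coated wells and treated at 10 or 25 μM for 48 h. Examined by light microscopy at 200× for shape, detachment, cell number and cell size.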

K562 [9] = experiment: Reduction in cell number of human K562 cells at 10 and 25 uM incubated for 48 hrs by light microscopy; assay type: functional, cell-based; method in brief: as §3
K562 [10] = experiment: Induction of morphological changes in human K562 cells assessed as cell detachment at 10 and 25 uM incubated for 48 hrs by light microscopy; assay type: functional, cell-based; method in brief: as §3
K562 [11] = experiment: Induction of cell cycle arrest in human K562 cells assessed as accumulation at G0/G1 phase at 10 uM incubated for 24 hrs by propidium iodide staining based flow cytometry (reference value: 54.9%); assay type: functional
K562 [12] = experiment: Induction of cell cycle arrest in human K562 cells assessed as accumulation at G2/M phase at 10 uM incubated for 24 hrs by propidium iodide staining based flow cytometry (reference value: 31.6%); assay type: functional
K562 [13] = experiment: Induction of cell cycle arrest in human K562 cells assessed as accumulation at sub G0/G1 phase at 10 uM incubated for 48 hrs by propidium iodide staining based flow cytometry (reference value: 0.8%); assay type: functional
K562 [14] = experiment: Induction of cell cycle arrest in human K562 cells assessed as accumulation at G2/M phase at 10 uM incubated for 48 hrs by propidium iodide staining based flow cytometry (reference value: 27.4%); assay type: functional
K562 [15] = experiment: Induction of apoptosis in human K562 cells assessed as chromatin condensation at 10 uM incubated for 48 hrs by Hoechst 33342 staining based fluorescence microscopy; assay type: functional, cell-based
Method in brief: (§4)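 K562 cells (8 × 10³/well) on poly-D-lysine-coated wells, allowed to adhere overnight. Stained with Hoechst 33342 for 30 min, washed with PBS, resuspended in medium, then treated at 10 μM for 48 h.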

K562 [16] = experiment: Induction of apoptosis in human K562 cells assessed as nuclear fragmentation at 10 uM incubated for 48 hrs by Hoechst 33342 staining based fluorescence microscopy; assay type: functional, cell-based; method in brief: as §4
K562 [17] = experiment: Induction of apoptosis in human K562 cells assessed as viable cells level at 10 uM incubated for 24 hrs by Annexin-V and propidium iodide staining staining based flow cytometry (reference value: 98%); assay type: functional
K562 [18] = experiment: Induction of apoptosis in human K562 cells assessed as early apoptotic cells level at 10 uM incubated for 24 hrs by Annexin-V and propidium iodide staining staining based flow cytometry (reference value: 1.6%); assay type: functional
K562 [19] = experiment: Induction of apoptosis in human K562 cells assessed as reduction in pro-caspase-3 levels at 10 uM incubated for 48 hrs by Western blot method relative to basal level; assay type: functional; details: K562, 48 h
Method in brief: (§5)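 K562 cells were seeded at 1.5 × 10⁵/well and treated 48 h. Lysate protein was measured by Lowry assay and run on SDS-PAGE. Blots on nitrocellulose were probed with alkaline phosphatase-conjugated antibodies to pro-caspases 3 and 6. Loading was checked by Ponceau red and β-actin immunoblot, with level expressed against basal. Three independent experiments.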

K562 [20] = experiment: Induction of apoptosis in human K562 cells assessed as reduction in pro-caspase-6 levels at 10 uM incubated for 48 hrs by Western blot method relative to basal level; assay type: functional; details: K562, 48 h; method in brief: as §5
OVCAR-4 = experiment: Growth inhibition of human OVCAR4 cells by NCI standard protocol based method; assay type: functional; method in brief: as §1

Structure (SMILES)	pIC50 [1]	Ratio IC50 (K562 [2])	GI50 (CCRF-CEM) [nM]	GI50 [3] [nM]	GI50 (SR) [nM]	GI50 [4] [nM]	GI50 [5] [nM]	GI50 (HCT-15) [nM]	GI50 (U-251) [nM]	GI50 [6] [nM]	GI50 (UACC-257) [nM]	GI50 (NCI/ADR-RES) [nM]	GI50 (SK-OV-3) [nM]	GI50 (ACHN) [nM]	GI50 (UO-31) [nM]	GI50 (DU-145) [nM]	GI50 [7] [nM]	GI50 (T47D) [nM]	inhibition (Tubulin (Homo sapiens))	Activity (K562 [8])	other results
NC(=O)c1cc(I)ccc1NC(=O)COc1ccccc1	3.50	1987.5	382	553	221	353	2950	253	396	822	41700	344	3170	1320	2870	444	630	556	inactive	Active	Activity (K562 [9]): Active; Activity (K562 [10]): Active; Activity (K562 [11]): 78.5%; Activity (K562 [12]): 2.4%; Activity (K562 [13]): 32.9%; Activity (K562 [14]): 13.3%; Activity (K562 [15]): Active; Activity (K562 [16]): Active; Activity (K562 [17]): 62.1%; Activity (K562 [18]): 24.5%; inhibition at 10 µM (K562 [19]): 40%; inhibition at 10 µM (K562 [20]): 20%
COc1ccc(NC(=O)COc2ccccc2)c(C(N)=O)c1	3.03	856.28	487	1170	392	487	2340	432	664	869	> 100000	418	2990	2250	8720	1870	592		inactive		GI50 (OVCAR-4): > 100000 nM
COc1cc(NC(=O)COc2ccccc2)c(C(N)=O)cc1OC	3.79	280.52	562	2270	515	453	3330	804	777	1810	> 100000	487	3580	8120	13500	914	771	3460	inactive	Active	GI50 (OVCAR-4): > 100000 nM; Activity (K562 [9]): Active; Activity (K562 [10]): Active; Activity (K562 [11]): 80%; Activity (K562 [12]): 2.8%; Activity (K562 [13]): 20.6%; Activity (K562 [14]): 31.2%; Activity (K562 [15]): Active; Activity (K562 [16]): Active; Activity (K562 [17]): 63.3%; Activity (K562 [18]): 22.7%; inhibition at 10 µM (K562 [19]): 50%; inhibition at 10 µM (K562 [20]): 50%
NC(=O)c1cc(Cl)ccc1NC(=O)COc1ccccc1	3.09	621.38	3070	4330	777	2510	12100	1570	2340	8330		1430	8150	10700	17500	6010	4650	6870	inactive		

Reference: ChEMBL document CHEMBL3612047, “Synthesis, antiproliferative activity and possible mechanism of action of novel 2-acetamidobenzamides bearing the 2-phenoxy functionality” (Bioorg Med Chem, 2015)
